Measured values as given in ChEMBL document CHEMBL1155233, “Structure mechanism insights and the role of nitric oxide donation guide the development of oxadiazole-2-oxides as therapeutic agents against schistosomiasis” (J Med Chem, 2009).
Values after ≈ are worked out from the molar mass of the structure shown. Active and inactive are the calls of the source. No cut-off for these calls is given here.

Assays:
[1] = molecular target: T1, Glutathione reductase, mitochondrial (Homo sapiens, UniProt P00390); assay: Inhibition of human recombinant GR after 15 mins in presence of NADPH
T1 sequence (P00390 whole entry): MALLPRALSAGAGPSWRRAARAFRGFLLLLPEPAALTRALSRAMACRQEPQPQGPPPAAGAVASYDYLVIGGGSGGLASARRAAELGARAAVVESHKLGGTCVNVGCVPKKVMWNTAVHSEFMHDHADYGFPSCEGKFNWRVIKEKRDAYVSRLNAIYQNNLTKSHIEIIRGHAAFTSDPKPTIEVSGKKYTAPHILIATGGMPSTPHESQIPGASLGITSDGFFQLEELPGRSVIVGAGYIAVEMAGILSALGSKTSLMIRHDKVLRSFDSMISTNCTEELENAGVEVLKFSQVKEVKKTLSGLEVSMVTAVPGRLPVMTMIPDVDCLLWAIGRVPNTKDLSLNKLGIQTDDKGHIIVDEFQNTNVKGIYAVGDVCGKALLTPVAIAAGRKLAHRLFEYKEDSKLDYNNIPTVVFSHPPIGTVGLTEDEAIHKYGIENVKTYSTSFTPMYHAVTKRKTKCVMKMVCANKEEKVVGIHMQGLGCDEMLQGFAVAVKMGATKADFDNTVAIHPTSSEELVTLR

Schistosoma mansoni [2] = assay: Antischistosomal activity against Schistosoma mansoni assessed as induction of parasite mortality after 24 hrs; format: functional; design: concentration or dose not given beside the values
Outline: (§1)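 Cultured ex vivo worms were exposed to 10 μM compound. Worm effects were scored by visual examination at time points over a 72 h time-course.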

Schistosoma mansoni [3] = assay: Antischistosomal activity against Schistosoma mansoni assessed as induction of parasite mortality after 48 hrs; format: functional; design: concentration or dose not given beside the values; outline: as §1
hERG (KCNH2) = hERG (KCNH2) (Homo sapiens, UniProt Q12809); assay: Inhibition of human ERG expressed in HEK293 cells at 10 uM by fast patch clamp method; conditions: HEK293 cells expressing human ERG
Sequence of hERG (KCNH2) (Q12809 whole entry): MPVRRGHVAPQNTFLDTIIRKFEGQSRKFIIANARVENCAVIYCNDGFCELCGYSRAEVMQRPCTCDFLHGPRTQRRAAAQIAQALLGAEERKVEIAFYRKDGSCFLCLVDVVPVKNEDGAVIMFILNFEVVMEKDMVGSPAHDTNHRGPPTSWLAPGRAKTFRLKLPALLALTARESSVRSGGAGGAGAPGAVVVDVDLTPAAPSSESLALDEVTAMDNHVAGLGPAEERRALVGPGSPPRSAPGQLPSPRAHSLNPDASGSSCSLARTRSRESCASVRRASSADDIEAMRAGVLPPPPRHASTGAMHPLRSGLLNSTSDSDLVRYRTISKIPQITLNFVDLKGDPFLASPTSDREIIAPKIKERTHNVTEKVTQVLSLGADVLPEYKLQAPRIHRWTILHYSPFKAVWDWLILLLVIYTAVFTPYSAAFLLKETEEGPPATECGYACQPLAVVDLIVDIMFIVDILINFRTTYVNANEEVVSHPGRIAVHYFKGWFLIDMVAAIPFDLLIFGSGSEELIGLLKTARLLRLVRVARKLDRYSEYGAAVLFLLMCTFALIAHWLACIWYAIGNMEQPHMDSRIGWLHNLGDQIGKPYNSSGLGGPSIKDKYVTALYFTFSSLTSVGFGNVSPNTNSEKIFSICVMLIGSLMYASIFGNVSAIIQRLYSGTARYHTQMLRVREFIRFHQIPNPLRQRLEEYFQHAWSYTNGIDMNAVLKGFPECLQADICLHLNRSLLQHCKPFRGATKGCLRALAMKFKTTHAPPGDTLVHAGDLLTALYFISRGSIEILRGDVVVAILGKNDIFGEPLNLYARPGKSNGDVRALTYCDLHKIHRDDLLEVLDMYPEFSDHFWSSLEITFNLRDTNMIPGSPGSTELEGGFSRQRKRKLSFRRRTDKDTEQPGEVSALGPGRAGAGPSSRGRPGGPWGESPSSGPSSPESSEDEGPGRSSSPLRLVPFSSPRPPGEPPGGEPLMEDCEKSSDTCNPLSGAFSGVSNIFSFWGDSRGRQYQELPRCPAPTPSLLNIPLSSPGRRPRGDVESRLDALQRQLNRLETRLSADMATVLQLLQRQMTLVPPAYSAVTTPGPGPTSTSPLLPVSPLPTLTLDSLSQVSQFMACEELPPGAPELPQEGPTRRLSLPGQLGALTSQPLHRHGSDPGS

Schistosoma mansoni [4] = assay: Antischistosomal activity against Schistosoma mansoni assessed as induction of parasite curling after 4 hrs; format: functional, organism-based; outline: as §1
[5] = molecular target: T2, Thioredoxin reductase 1, cytoplasmic (Rattus norvegicus, UniProt O89049); assay: Inhibition of rat recombinant TrxR1 after 10 mins
T2 sequence (O89049 whole entry): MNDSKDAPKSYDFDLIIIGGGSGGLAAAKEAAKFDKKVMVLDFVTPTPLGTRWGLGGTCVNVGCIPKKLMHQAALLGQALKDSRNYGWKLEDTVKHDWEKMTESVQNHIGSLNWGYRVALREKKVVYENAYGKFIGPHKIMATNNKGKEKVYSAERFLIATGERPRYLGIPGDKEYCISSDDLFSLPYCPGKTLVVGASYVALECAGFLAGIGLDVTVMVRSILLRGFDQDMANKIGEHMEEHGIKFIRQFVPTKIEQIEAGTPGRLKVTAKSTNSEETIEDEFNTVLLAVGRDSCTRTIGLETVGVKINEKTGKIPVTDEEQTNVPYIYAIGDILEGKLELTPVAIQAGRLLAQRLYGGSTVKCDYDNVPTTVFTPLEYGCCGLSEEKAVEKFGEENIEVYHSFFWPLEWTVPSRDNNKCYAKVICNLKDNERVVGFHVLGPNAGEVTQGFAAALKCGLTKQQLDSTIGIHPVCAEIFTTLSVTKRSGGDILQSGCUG

Schistosoma mansoni [6] = assay: Antischistosomal activity against Schistosoma mansoni assessed as induction of parasite mortality after 16 hrs; format: functional; design: concentration or dose not given beside the values; outline: as §1
Schistosoma mansoni [7] = assay: Antischistosomal activity against Schistosoma mansoni assessed as induction of parasite mortality after 8 hrs; format: functional; design: concentration or dose not given beside the values; outline: as §1
[8] = Solubility by quantitative nitrogen detection based method
Schistosoma mansoni [9] = assay: Antischistosomal activity against Schistosoma mansoni assessed as parasite killing after 2 hrs; format: functional, organism-based; outline: as §1
[10] = Reactivity with cysteine at 0.1 mM in 0.1M phosphate buffer assessed as amount of compound unreacted by HPLC
Schistosoma mansoni [11] = assay: Antischistosomal activity against Schistosoma mansoni assessed as induction of parasite mortality after 72 hrs; format: functional; design: concentration or dose not given beside the values; outline: as §1
[12] = molecular target: T3, Thioredoxin glutathione reductase (Schistosoma mansoni, UniProt Q962Y6); assay: Inhibition of Schistosoma mansoni TGR
T3 sequence (Q962Y6 whole entry): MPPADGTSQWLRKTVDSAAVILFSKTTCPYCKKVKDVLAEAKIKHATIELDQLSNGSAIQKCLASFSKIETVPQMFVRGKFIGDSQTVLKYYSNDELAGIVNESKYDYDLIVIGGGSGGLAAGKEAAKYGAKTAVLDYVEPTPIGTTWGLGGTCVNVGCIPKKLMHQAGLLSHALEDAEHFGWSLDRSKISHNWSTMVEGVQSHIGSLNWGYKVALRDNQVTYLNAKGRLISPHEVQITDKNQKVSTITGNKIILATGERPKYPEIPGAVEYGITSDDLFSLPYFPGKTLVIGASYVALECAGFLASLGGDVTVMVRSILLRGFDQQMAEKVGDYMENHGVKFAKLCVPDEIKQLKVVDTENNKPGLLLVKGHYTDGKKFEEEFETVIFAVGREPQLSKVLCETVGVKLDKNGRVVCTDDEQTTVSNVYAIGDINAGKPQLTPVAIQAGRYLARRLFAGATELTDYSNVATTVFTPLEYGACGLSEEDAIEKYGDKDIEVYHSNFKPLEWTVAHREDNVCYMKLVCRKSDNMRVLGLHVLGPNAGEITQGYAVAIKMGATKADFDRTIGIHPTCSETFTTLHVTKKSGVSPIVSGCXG

Schistosoma mansoni [13] = assay: Antischistosomal activity against Schistosoma mansoni assessed as parasite killing after 4 hrs; format: functional; outline: as §1
[14] = Induction of nitric oxide release at 10 uM in presence of Schistosoma mansoni recombinant TGR and NADPH; format: functional
[15] = Induction of nitric oxide release at 10 uM in presence of Schistosoma mansoni recombinant TGR; format: functional
Schistosoma mansoni [16] = assay: Antischistosomal activity against Schistosoma mansoni assessed as induction of parasite sluggish movement after 16 hrs; format: functional, organism-based; outline: as §1
[17] = Induction of nitric oxide release at 10 uM in presence of cysteine; format: physicochemical
Caco-2 [18] = assay: Apparent permeability from basolateral to apical side of human Caco-2 cells
[19] = Metabolic stability in human liver microsomes assessed as compound remaining over 60 mins in presence of NADPH; format: ADME, Microsome; conditions: read-out: Stability
[20] = Metabolic stability in human liver microsomes assessed as compound remaining over 60 mins in absence of NADPH; format: ADME, Microsome; conditions: read-out: Stability
Schistosoma mansoni [21] = assay: Antischistosomal activity against Schistosoma mansoni assessed as induction of parasite sluggish movement after 8 hrs; format: functional, organism-based; outline: as §1
[22] = Distribution coefficient, log D of the compound; conditions: octanol/water
Caco-2 [23] = assay: Apparent permeability from apical to basolateral side of human Caco-2 cells
Schistosoma mansoni [24] = assay: Antischistosomal activity against Schistosoma mansoni assessed as induction of parasite sluggish movement after 4 hrs; format: functional, organism-based; outline: as §1

| Structure (SMILES) | IC50 [1] [µM] | Activity (Schistosoma mansoni [2]) | Activity (Schistosoma mansoni [3]) | IC50 [5] [µM] | Activity (Schistosoma mansoni [6]) | Activity (Schistosoma mansoni [7]) | Activity (Schistosoma mansoni [9]) | Activity [10] | Activity (Schistosoma mansoni [11]) | Activity (Schistosoma mansoni [13]) | Activity [14] [%] | Activity [15] [%] | Activity (Schistosoma mansoni [16]) | Activity [17] [%] | other results |
| --- | --- | --- | --- | --- | --- | --- | --- | --- | --- | --- | --- | --- | --- | --- | --- |
| N#Cc1c(-c2cccc(-c3no[n+]([O-])c3C#N)c2)no[n+]1[O-] | > 50 | 100% | 100% | 150 | 60% | 45% | inactive |  |  |  |  |  |  |  | inhibition at 10 µM (hERG (KCNH2)): 7.8%; Activity (Schistosoma mansoni [4]): Active; solubility [8]: 5 µM (≈ 1.48 µg/mL) |
| O=C(c1cccs1)c1no[n+]([O-])c1C(=O)c1cccs1 |  | inactive | inactive |  | inactive | inactive | inactive | Active | inactive | inactive |  |  |  |  | IC50 [12]: 0.04 µM |
| N#Cc1c(-c2ccccc2)no[n+]1[O-] [FUROXAN] |  |  |  |  |  |  | inactive | Active |  |  | 15 | 1.5 |  |  | Activity (Schistosoma mansoni [4]): Active |
| N#Cc1c(C(=O)c2cccs2)no[n+]1[O-] |  | inactive | inactive |  | inactive | inactive | inactive | Active | inactive | inactive |  |  |  |  | IC50 [12]: 0.063 µM |
| N#Cc1c(-c2cccc([N+](=O)[O-])c2)no[n+]1[O-] | > 50 | 10% | 15% | 150 |  | inactive | inactive |  | 21% | inactive | 16 | 2 | Active | 72 |  |
| N#Cc1c(-c2ccc(Cl)cc2)no[n+]1[O-] | > 50 | 42% | 60% | > 400 |  | inactive | inactive |  | 100% | inactive | 16 | 2 | Active | 61 |  |
| N#Cc1c(-c2cccs2)no[n+]1[O-] |  | 25% | 100% |  | 25% |  | inactive |  | 100% | inactive | 2 | 1 |  | 20 | Papp (Caco-2 [18]): 9 ×10⁻⁶ cm/s; remaining at 1 h [19]: 1%; inhibition at 10 µM (hERG (KCNH2)): 3.4%; IC50 [12]: 3.5 µM; solubility [8]: 240 µM (≈ 46.4 µg/mL); remaining at 1 h [20]: 64% |
| N#Cc1c(-c2csc(-c3no[n+]([O-])c3C#N)c2)no[n+]1[O-] |  |  |  |  |  |  | inactive |  |  |  |  |  |  |  | remaining at 1 h [20]: 52% |
| COc1cc(-c2no[n+]([O-])c2C#N)cc(OC)c1OC | > 50 | 40% | 70% | 150 |  | 7% | inactive |  | 75% | inactive | 8 | < 1 | Active | 20 |  |
| N#Cc1c(-c2ccc(-c3ccccc3)cc2)no[n+]1[O-] |  | Active | 40% |  |  |  | inactive |  | 45% | inactive |  |  | Active |  | Activity (Schistosoma mansoni [21]): Active |
| N#Cc1c(-c2cc(F)cc(-c3no[n+]([O-])c3C#N)c2)no[n+]1[O-] |  | 78% | 100% |  | 55% |  | inactive | Active |  | inactive |  |  |  |  | Papp (Caco-2 [18]): 2.7 ×10⁻⁶ cm/s; remaining at 1 h [19]: 20%; inhibition at 10 µM (hERG (KCNH2)): 29.4%; logD [22]: 2.91; Papp (Caco-2 [23]): 7.9 ×10⁻⁶ cm/s; solubility [8]: 89.1 µM (≈ 28 µg/mL); remaining at 1 h [20]: 51% |
| N#Cc1c(-c2cccc(Cl)c2)no[n+]1[O-] | 35.7 | 64% | 80% | < 12.5 | 20% | 15% | inactive |  | 100% |  | 12 | 1 |  | 50 | Activity (Schistosoma mansoni [24]): Active |
| N#Cc1c(-c2ccc(O)cc2)no[n+]1[O-] | > 50 | 40% | 60% | > 400 | 15% |  | inactive |  | 100% | inactive |  |  |  |  | Activity (Schistosoma mansoni [21]): Active |
